Hits are enriched below; roughly 11% of the tested compounds scored in any of these assays.
L major viab – inhibitors of Leishmania major promastigote growth; Leishmania major promastigotes, resazurin fluorescence viability; inhibition, % at 10 µM; hit rate 9% among 200,000;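 also: promastigotes grown with compound for 44 hours at 28 °C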
WT yeast gro inh – growth inhibition of WT yeast, mitochondrial fusion screen; mitochondrial fusion phenotypic screen, WT strain; inhibition, % at 10 µM; hit rate 2.1% among 190,000; AID 1362; in the data active = inhibition above about 58%; tested in S. cerevisiae
Diaph inh CS – counter-screen for diaphorase-based assays: diaphorase inhibitors and chemical oxidizers; diaphorase resazurin-to-resorufin fluorescence, NADH, 16 min; bacterial (C. kluyveri) enzyme, not human; inhibition, % at 20 µM; hit rate 0.69% among 190,000;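 active = primary screen inhibition at 20 µM above a set limit, cut at about 50% in these data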;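 also: plate controls were DMSO with full reaction for no effect and wells lacking NADH for full effect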
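Detection: fluorescence of resorufin formed from resazurin, Ex 544/Em 590 nm; test system: Clostridium kluyveri diaphorase enzyme; amount: 0.14 U/mL diaphorase, enzyme working solution; times: 16-min room-temperature incubation before reading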
G6PDH CS – counter-screen for G6PDH assay hits: L. mesenteroides G6PDH inhibition. Purified L. mesenteroides G6PDH, diaphorase/resazurin coupled fluorescence, 45 min. inhibition, % at 5 µM. hit rate 0.12% among 200,000
Diaphorase act – activates diaphorase or chemically reduces, flagging diaphorase assay artifacts; Diaphorase/resazurin coupled assay, resorufin fluorescence, 16 min; active compounds read high; 1 = vehicle wells, 0 = NADH-free wells; activation factor at 20 µM; hit rate 0.005% among 190,000; AID 1229;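 active = diaphorase activity raised at least twofold by the compound at 20 µM; inactive = activation factor below 2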
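Material: purified diaphorase enzyme from Clostridium kluyveri; Also added: 0.114 mM NADH and 0.1 mM resazurin, final amounts; Doses: single compound dose of 20 µM, 1% DMSO final; Times: 16 min enzyme reaction, ambient temperature; Detection: resorufin fluorescence, excitation 544 nm, emission 590 nm; Measure: increased resorufin signal from activators or reducing compounds.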
An asterisk follows results filed as active. Rule as the data show it, unless noted: active = inhibition above about 50%; inactive = the rest.

SMILES | L major viab | WT yeast gro inh | Diaph inh CS | G6PDH CS | Diaphorase act
CN(Cc1nc(-c2ccncc2)no1)S(=O)(=O)c1ccc(Br)cc1 | 5 | 4 | 22 | -15 | 0.8
COC(=O)c1sc(NC(=O)CCCn2nc([N+](=O)[O-])cc2C)c(C(=O)OC)c1C | 49 | 0 | -2 | 5 | 1
Cc1ccc(-c2cc(C(=O)NCc3ccccn3)c3ccccc3n2)cc1C | 88* | 12 | 21 | -31 | 0.8
CCOc1cc(CNCc2ccncc2)cc(Cl)c1OC | 89* | -6 | 12 | 1 | 0.9
CCOC(=O)N1CCC(N2CCCC(C(=O)c3cc(C)c(OC)c(C)c3)C2)CC1 (configuration not stated) | 93* | 5 | 20 | 13 | 0.8
COc1ccc(N(C(=O)c2ccccc2C)S(=O)(=O)c2cccs2)cc1 | 94* | 17 | 4 | 10 | 1
COc1ccc(C(=O)NNC2=CC(=O)CC(C)(C)C2)cc1OC | -4 | -16 | 0 | 12 | 1
COc1ccc(C2=NN(C(=O)c3cccs3)C(O)(C(F)(F)F)C2)cc1 (configuration not stated) | 13 | 14 | 21 | 2 | 0.8
COc1cccc(/C=C/C(=O)c2ccc(C)c([N+](=O)[O-])c2)c1 | 76* | -3 | 12 | -4 | 0.9
COc1ccc(-n2c(N)c(Br)c(=O)[nH]c2=O)cc1 | 1 | -5 | 2 | 1 | 1
Cc1ccccc1NC(=S)NC(NC(=O)c1ccccc1C)C(Cl)(Cl)Cl (configuration not stated) | 18 | 4 | 7 | 9 | 0.9
c1ccc(-n2ncc3c(NCCN4CCCCC4)ncnc32)cc1 | 98* | -14 | 5 | 4 | 1
CC(C)CC(NC(=O)OC(C)(C)C)c1cn([C@@H](CCC(=O)OC(C)(C)C)C(=O)N2CCN(C(=O)OC(C)(C)C)CC2)nn1 (some centres not stated) | 14 | 10 | 15 | 4 | 0.8
CCN1/C(=C/C=C/c2oc3ccc(-c4ccccc4)cc3[n+]2CC)Oc2ccc(-c3ccccc3)cc21 | 100* | 87 | -73 | 12 | 1.7
COc1ccc(-c2[nH]c(-c3ccc(C(=O)O)cc3)nc2-c2ccccc2)cc1 | -4 | -5 | 14 | 3 | 0.9
CCC(=NCCc1c(C)[nH]c2ccccc12)C1=C(O)CC(c2ccccc2)CC1=O (configuration not stated) | 96* | 15 | 0 | 0 | 1
COC(=O)c1cc(NC(=O)Nc2ccccc2OC)cc(C(=O)OC)c1 | 6 | 10 | 8 | 8 | 0.9
COCC(C)N1C(=O)Cc2c1nc(N)c1c(N)nc(N3CCN(c4ccccc4F)CC3)c(C#N)c21 (configuration not stated) | 29 | 1 | 60* | 2 | 0.4
CCOc1cc(/C=N/NC(=O)CN2CCCCC2)ccc1OCc1ccc(Cl)cc1 | 99* | 23 | 2 | 15 | 1
COc1cccc(-c2cc3nc(-c4ccccc4)cc(N4CCCC(O)C4)n3n2)c1 (configuration not stated) | 21 | 69* | 24 | 7 | 0.8
O=C(NCCCN1CCOCC1)c1cc2cc(Br)ccc2oc1=O | 15 | -14 | 4 | 1 | 1
Cc1ccc(S(=O)(=O)Nc2ccc(NC(=O)Nc3cccc(C(F)(F)F)c3)cc2)cc1 | 70* | 16 | 22 | -12 | 0.8
COc1ccc(OC)c(NC(=O)Cc2coc3cc(C)cc(C)c23)c1 | -5 | 7 | 8 | 1 | 0.9
CC(C)CCNC(=O)CN(CC1CCCO1)C(=O)CCC(=O)Nc1ccccn1 (configuration not stated) | -2 | 70* | 10 | -3 | 0.9
O=C(COC(=O)c1cncc(Br)c1)NC1CCCC1 | -4 | -7 | 6 | 8 | 0.9
SMILES | L major viab | WT yeast gro inh | Diaph inh CS | G6PDH CS | Diaphorase act
CCOC(CNc1ncnc2c1cnn2C)OCC | -2 | 6 | -4 | -5 | 1
CCOc1ccccc1NC(=O)NC(=O)N(C)S(=O)(=O)c1ccc(C)cc1 | -8 | 62* | 24 | 7 | 0.8
Cc1cc(/C=C2/SC(=O)N(CC(=O)N3CCOCC3)C2=O)c(C)n1-c1ccccc1F | 8 | -2 | 5 | -24 | 1
COc1c(C)cc(Br)cc1C(=O)Nc1ccc(Cc2ccncc2)cc1 | 96* | 44 | 5 | -1 | 0.9
COc1cc2nc(C3CCC3)nc(N3CCN(c4ccccc4OC)CC3)c2cc1OC | 58* | 83* | 21 | -3 | 0.8
COc1ccc(OC)c(S(=O)(=O)N2CCN(c3c(C)cccc3C)CC2)c1 | -5 | 13 | 31 | -21 | 0.7
CCC(C)N(NC(C)=O)c1nc(Cl)nc(NC(C)(C)C)n1 (configuration not stated) | -4 | 11 | 4 | -5 | 1
Cc1cc(C(=O)Nc2cccc(S(=O)(=O)N3CCCCC3)c2)c2ccccc2n1 | 3 | 10 | 19 | 0 | 0.8
Cc1ccc(-n2c(CCc3ccccc3)nnc2SCC(=O)NCc2ccccc2)cc1C | 54* | -5 | 11 | 14 | 0.9
Cc1ccc(-c2cc(C(F)(F)F)n3nc(C(=O)NCCCn4ccnc4)cc3n2)cc1C | 100* | 47 | -2 | -52 | 1
Cc1cc(C)c(S(=O)(=O)N2CCCOC2CNC(=O)C(=O)NCCCn2ccnc2)c(C)c1 (configuration not stated) | 54* | -10 | 4 | 9 | 1
CCC(C)(C)NC(=O)C(c1ccc(C)cc1)N(Cc1cccs1)C(=O)c1ccc2c(c1)OCCO2 (configuration not stated) | 20 | 74* | 16 | 6 | 0.8
O=C(N/C=N/O)C1=NOC(CNc2ncc(C(F)(F)F)cc2Cl)C1 (configuration not stated) | 99* | -17 | 6 | 4 | 0.9
CCCOc1ccc(/C=N/NC(=O)CSCc2ccc([N+](=O)[O-])cc2)cc1OCC | 14 | 27 | 16 | -7 | 0.8
COc1cc(C(=O)c2c(C)c(CCC#N)n3ccccc23)cc(OC)c1OC | 14 | -10 | -1 | 1 | 1
COc1ccc(N(CC(=O)Nc2cc(C)ccc2C)S(=O)(=O)c2ccccc2[N+](=O)[O-])c(OC)c1 | 35 | -2 | 5 | 32 | 0.9
O=C(NCc1ccncc1)C1CCCCC1 | 0 | 3 | 9 | -3 | 0.9
Cc1ccc(C(C(=O)NCc2ccco2)N(C(=O)Cc2cccs2)c2cccnc2)cc1 (configuration not stated) | 32 | -4 | 1 | 1 | 1
CC(C)N(C)C1CCN(C(=O)Nc2ccc(Cl)c(Cl)c2)CC1 | 60* | 15 | 5 | -2 | 0.9
O=C(Nc1nc2ccccc2n1CCOc1ccc(Cl)cc1)c1ccco1 | 90* | 70* | 15 | -1 | 0.9
Cc1cc(C)n2nc(C(=O)Nc3ccc4c(c3)CCC4)nc2n1 | 5 | 6 | 9 | 1 | 0.9
COc1ccc(OCCOCCN2CCOCC2)cc1 | -1 | -7 | 9 | 1 | 0.9
COc1cccc(C(=O)NCCSc2ccc(F)cc2)c1 | 5 | 8 | 56* | -1 | 0.4
